Holding throughout (assay type): functional
The test system of experiment [1] is Escherichia coli DH5[alpha]. Put plainly: Agonist activity at Escherichia coli DH5alpha (pJN105L + pSC11) LasR assessed as activation of quorum sensing at 10 uM relative to N-(3-oxo)-dodecanoyl HL.
For experiment [2], the target named is T1, Transcriptional activator protein LasR (Pseudomonas aeruginosa (strain ATCC 15692 / PAO1 / 1C / PRS 101 / LMG12228)) (UniProt P25084).
T1 sequence (whole entry): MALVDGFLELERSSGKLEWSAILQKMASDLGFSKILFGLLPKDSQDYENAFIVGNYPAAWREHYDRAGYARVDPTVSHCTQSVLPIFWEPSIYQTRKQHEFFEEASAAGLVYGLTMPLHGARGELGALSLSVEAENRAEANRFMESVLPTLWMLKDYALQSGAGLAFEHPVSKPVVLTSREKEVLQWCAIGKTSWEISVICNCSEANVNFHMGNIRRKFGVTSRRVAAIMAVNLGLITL
Put plainly: Antagonist activity at Pseudomonas aeruginosa PAO1 MW1 (pUM15) LasR assessed as inhibition of N-(3-oxo)-dodecanoyl HL-induced quorum sensing activation at 10 uM relative to untreated control. An outline of the steps:
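P. aeruginosa PAO1 MW1 colony grown overnight at 30 °C in LB with MOPS at pH 7 plus carbenicillin (300 µg/mL). Diluted 1:10 and shaken at 37 °C to OD 0.25–0.30. OdDHL added to the subculture at 1 μM final, then plated with test compound. Plates shaken at 37 °C for 8 h, then optical density and fluorescence read.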

In experiment [3] the target is T1, Transcriptional activator protein LasR (Pseudomonas aeruginosa (strain ATCC 15692 / PAO1 / 1C / PRS 101 / LMG12228)). Put plainly: Agonist activity at Pseudomonas aeruginosa PAO1 MW1 (pUM15) LasR assessed as activation of quorum sensing at 10 uM relative to N-(3-oxo)-dodecanoyl HL. An outline of the steps:
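P. aeruginosa PAO1 MW1 grown overnight at 30 °C in LB/MOPS pH 7 with carbenicillin (300 µg/mL). Subcultured 1:10 at 37 °C to OD 0.25–0.30 and plated with compound only, no native ligand. Incubated with shaking at 37 °C for 8 h. OD and fluorescence then read.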

Experiment [4] has as its target T2, Transcriptional activator protein LuxR (Aliivibrio fischeri) (UniProt P12746).
T2 sequence (whole entry): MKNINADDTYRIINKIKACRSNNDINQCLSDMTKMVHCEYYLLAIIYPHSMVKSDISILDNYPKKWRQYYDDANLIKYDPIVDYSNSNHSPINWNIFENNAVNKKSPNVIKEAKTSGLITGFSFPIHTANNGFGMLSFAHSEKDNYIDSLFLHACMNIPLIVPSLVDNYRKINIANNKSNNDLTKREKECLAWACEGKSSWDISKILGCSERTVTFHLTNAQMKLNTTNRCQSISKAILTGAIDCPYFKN
Put plainly: Antagonist activity at Vibrio fischeri ESI 114 (delta-LuxI) LuxR assessed as inhibition of OHHL-induced quorum sensing activation at 10 uM relative to untreated control. In outline: (§1)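 LuxR reporter in V. fischeri ESI 114 (Δ-LuxI), compounds screened at 10 μM in triplicate. For inhibition, cells challenged with 2 μM OHHL. Agonism normalized to native ligand at 100 μM. Negative controls with no ligand subtracted as background.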

Experiment [5] concerns the target T2, Transcriptional activator protein LuxR (Aliivibrio fischeri). Put plainly: Agonist activity at Vibrio fischeri ESI 114 (delta-LuxI) LuxR assessed as activation of quorum sensing at 10 uM relative to OHHL. An outline of the steps: as §1
Experiment [6] concerns the target T3, Transcriptional activator protein TraR (Agrobacterium tumefaciens) (UniProt P33905).
T3 sequence (whole entry): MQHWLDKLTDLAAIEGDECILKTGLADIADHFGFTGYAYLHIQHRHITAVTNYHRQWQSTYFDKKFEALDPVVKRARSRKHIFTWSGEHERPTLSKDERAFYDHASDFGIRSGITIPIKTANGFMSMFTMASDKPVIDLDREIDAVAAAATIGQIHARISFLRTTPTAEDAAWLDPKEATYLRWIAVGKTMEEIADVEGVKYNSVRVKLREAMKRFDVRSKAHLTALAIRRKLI
Put plainly: Antagonist activity at Agrobacterium tumefaciens WCF (pCF372) TraR assessed as inhibition of OOHL-induced quorum sensing activation at 10 uM relative to untreated control.

For experiment [7], the target named is T3, Transcriptional activator protein TraR (Agrobacterium tumefaciens). Put plainly: Agonist activity at Agrobacterium tumefaciens WCF (pCF372) TraR assessed as activation of quorum sensing at 10 uM relative to OOHL.
The test system of experiment [8] is Escherichia coli DH5[alpha]. Put plainly: Antagonist activity at Escherichia coli DH5alpha (pJN105L + pSC11) LasR assessed as inhibition of N-(3-oxo)-dodecanoyl HL-induced quorum sensing activation at 10 uM relative to untreated control.

In general, inhibition refers to the relative decrease from the control value, in per cent.

Consider `CCCCCCCCCC(=O)CC(=O)NCc1ccc(OC)cc1`, for which the Activity in experiment [1] was determined as 73%; in experiment [3], 1%; in experiment [5], 2%; in experiment [7], 0%. In addition, the inhibition in experiment [2] is 38%; in experiment [4], 15%; in experiment [6], -8%.
Turning to `CCCCCCCCCC(=O)CC(=O)N[C@@H](C)C(=O)OC`, the Activity in experiment [1] amounted to 2%; in experiment [3], 0%; in experiment [5] it was 4%; in experiment [7], 0%. Further, the inhibition is -4% in experiment [8], 23% in experiment [2], 24% in experiment [4] and -4% in experiment [6].
For `CCCCCCCCCC(=O)CC(=O)NCCc1ccccc1`, the Activity in experiment [1] was 0%; in experiment [3], 0%; in experiment [5], 1%; in experiment [7] it was 0%. In addition, the inhibition is -4% in experiment [8], 5% in experiment [2], 7% in experiment [4] and -4% in experiment [6].
For the molecule `CCCCCCCCCC(=O)CC(=O)NC1CCCC1`, the Activity in experiment [1] is 84%; in experiment [3], 54%; in experiment [5], 4%; in experiment [7], -1%. The inhibition in experiment [2] was -1%; in experiment [4], 89%; in experiment [6], -3%.
Regarding `CCCCCCCCCC(=O)CC(=O)NCc1ccco1`, the Activity in experiment [1] is 0%; in experiment [3], 0%; in experiment [5], 4%; in experiment [7] it was -1%. Moreover, the inhibition in experiment [8] was 0%; in experiment [2], 26%; in experiment [4] it was -4%; in experiment [6], 1%.
With `CCCCCCCCCC(=O)CC(=O)NCc1cccc([N+](=O)[O-])c1`, the Activity was found to be 0% in experiment [1], 0% in experiment [3], 2% in experiment [5] and 0% in experiment [7]. The inhibition is 41% in experiment [8], 17% in experiment [2], 44% in experiment [4] and -6% in experiment [6].

For the origin of these results see ChEMBL document CHEMBL1811866, “Design, synthesis, and biological evaluation of abiotic, non-lactone modulators of LuxR-type quorum sensing” (Bioorg Med Chem, 2011).
